This passage reports Activity and Ki results from ChEMBL document CHEMBL1165882, “Synthesis and modulation properties of imidazo[4,5-b]pyridin-7-one and indazole-4,7-dione derivatives towards the Cryptosporidium parvum CpABC3 transporter” (Eur J Med Chem, 2010).

The subject of assay [1] is Cryptosporidium parvum. The assay can be described thus: Binding affinity to Cryptosporidium parvum recombinant H6-NBD1 of ABC3 transporter expressed in Escherichia coli BL21(DE3) assessed as intrinsic fluorescence quenching at 100 uM relative to control. A digest of the protocol:
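His6-tagged NBD1 purified on Ni-NTA, dialyzed against 50 mM Tris pH 7.3/100 mM KCl/0.02% HECAMEG/20% glycerol. Protein 0.25–0.5 μM in 50 mM Tris pH 7.3, 100 mM KCl, 0.02% HECAMEG; compounds 100 μM from DMSO stocks (≤2.5% DMSO), 30 min at 20 ± 2 °C. Excitation 295 nm, emission 328 nm; % of dialysis-buffer/solvent control; triplicates, 3 separate experiments.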

Assay [2] can be described thus: Inhibition of Cryptosporidium parvum recombinant H6-NBD1 of ABC3 transporter ATPase activity expressed in Escherichia coli BL21(DE3) after 10 mins. A digest of the protocol:
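Purified His6-NBD1 (2.5 μM final) incubated 10 min at 37 °C in 50 mM Tris pH 7.3, 100 mM KCl, 4 mM MgCl2, 0.02% HECAMEG with serially diluted compounds at various ATP concentrations. Reaction products quantified in triplicate by reverse-phase HPLC, detection at 254 nm; inhibition type and Ki by non-linear regression.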

In general, Ki refers to the dissociation constant of the complex between target and ligand, obtained from inhibition or displacement.

For `O=C1C=CC(=O)c2c1cnn2Cc1ccccc1`, in assay [1], the Activity is 22.9%.
Consider `Nc1ncnc2c1ncn2[C@@H]1O[C@H](COP(=O)(O)OP(=O)(O)OP(=O)(O)O)[C@H]2OC3(O[C@H]21)C([N+](=O)[O-])=CC(=[N+]([O-])[O-])C=C3[N+](=O)[O-]` (some centres undefined) [TNP-ATP], for which the Activity in assay [1] was 33.1%. The Ki in assay [2] (read-out: Ki) was found to be 36.6 µM.
Turning to `CC(C)(C)OC(=O)NCCCn1ccc(=O)c2c1ncn2Cc1ccccc1`, the Activity in assay [1] worked out at 96.1%. The Ki in assay [2] (read-out: Ki) was 539 µM.
On to `CC(=O)[C@H]1CC[C@H]2[C@@H]3CCC4=CC(=O)CC[C@]4(C)[C@H]3CC[C@]12C`, for which the Activity in assay [1] is 71.7%.
For `CCOC(=O)C(C)n1ccc(=O)c2c1ncn2Cc1ccccc1` (racemic), the Activity in assay [1] turned out to be 69.3%. The Ki in assay [2] (read-out: Ki) was found to be 232 µM.
Consider `CC(C)(C)OC(=O)NCCCCCCn1ccc(=O)c2c1ncn2Cc1ccccc1`, for which the Activity in assay [1] was 60.8%. Also, the Ki entry in assay [2] was “Not Active”.
On to `Cc1nc(Cn2ncc3c2C(=O)C=CC3=O)cs1`, for which the Activity in assay [1] worked out at 21.6%. Besides, the Ki in assay [2] (read-out: Ki) is 116 µM.
In the case of `CCOC(=O)Cn1ccc(=O)c2c1ncn2Cc1ccccc1`, the Activity in assay [1] worked out at 85.5%.
In the case of `CCOC(=O)CCCn1ccc(=O)c2c1ncn2Cc1ccccc1`, the Activity in assay [1] was determined as 80.1%.
